In ChEMBL document CHEMBL3525967, “In vitro glucuronidation of the antibacterial triclocarban and its oxidative metabolites” (Drug Metab Dispos, 2012) one finds Drug metabolism data, which are given here for three molecules.

Data set [1] can be described thus: Drug metabolism in B6C3F1 mouse liver microsomes assessed as glucuronidation incubated for 5 mins prior to UDPGA addition measured after 5 to 30 mins by LC-UV analysis. The data set is classed as ADME. In outline: (§1)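 Microsomes or Sf-9 Supersomes (5 µg protein in 200 µL 100 mM potassium phosphate pH 7.4) pre-treated with alamethicin on ice 15 min; substrate 10 µM final (2% DMSO), MgCl2 and saccharolactone 10 mM each; 5 min preincubation at 37 °C, then UDPGA to start. Samples taken at 5, 10, 15, 30 min (or 2, 5, 10, 15 min) into ACN with internal standard; LC-UV-ESI-MS/MS.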

A short description of data set [2]: Drug metabolism in cynomolgus monkey liver microsomes assessed as glucuronidation incubated for 5 mins prior to UDPGA addition measured after 5 to 30 mins by LC-UV analysis. It is filed as ADME, Macaca fascicularis. In short, it runs like this:
as §1

In data set [3] the target is T1, UDP-glucuronosyltransferase 1A10 (Homo sapiens, UniProt Q9HAW8).
T1 sequence (Q9HAW8 whole entry): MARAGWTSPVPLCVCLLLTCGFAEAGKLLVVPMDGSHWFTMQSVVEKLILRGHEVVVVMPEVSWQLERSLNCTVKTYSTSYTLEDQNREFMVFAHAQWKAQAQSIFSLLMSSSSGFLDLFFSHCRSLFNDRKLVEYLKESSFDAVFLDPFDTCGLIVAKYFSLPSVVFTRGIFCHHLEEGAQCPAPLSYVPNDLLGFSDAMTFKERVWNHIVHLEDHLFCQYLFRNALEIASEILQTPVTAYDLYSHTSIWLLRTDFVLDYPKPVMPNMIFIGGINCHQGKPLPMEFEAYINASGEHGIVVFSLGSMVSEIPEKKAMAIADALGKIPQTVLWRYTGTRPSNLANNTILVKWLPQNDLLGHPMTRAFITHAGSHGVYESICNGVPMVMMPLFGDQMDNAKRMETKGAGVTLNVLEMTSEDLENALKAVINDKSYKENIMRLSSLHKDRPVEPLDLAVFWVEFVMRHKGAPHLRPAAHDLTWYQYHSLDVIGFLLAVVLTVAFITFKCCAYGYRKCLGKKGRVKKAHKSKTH
Description: Drug metabolism assessed as human UGT1A10-mediated glucuronidation expressed in baculovirus infected insect sf9 cells incubated for 5 mins prior to UDPGA addition measured after 5 to 30 mins by LC-UV analysis. It is filed as ADME. In outline: as §1

The target of data set [4] is T2, UDP-glucuronosyltransferase 1A3 (Homo sapiens, UniProt P35503).
T2 sequence (P35503 whole entry): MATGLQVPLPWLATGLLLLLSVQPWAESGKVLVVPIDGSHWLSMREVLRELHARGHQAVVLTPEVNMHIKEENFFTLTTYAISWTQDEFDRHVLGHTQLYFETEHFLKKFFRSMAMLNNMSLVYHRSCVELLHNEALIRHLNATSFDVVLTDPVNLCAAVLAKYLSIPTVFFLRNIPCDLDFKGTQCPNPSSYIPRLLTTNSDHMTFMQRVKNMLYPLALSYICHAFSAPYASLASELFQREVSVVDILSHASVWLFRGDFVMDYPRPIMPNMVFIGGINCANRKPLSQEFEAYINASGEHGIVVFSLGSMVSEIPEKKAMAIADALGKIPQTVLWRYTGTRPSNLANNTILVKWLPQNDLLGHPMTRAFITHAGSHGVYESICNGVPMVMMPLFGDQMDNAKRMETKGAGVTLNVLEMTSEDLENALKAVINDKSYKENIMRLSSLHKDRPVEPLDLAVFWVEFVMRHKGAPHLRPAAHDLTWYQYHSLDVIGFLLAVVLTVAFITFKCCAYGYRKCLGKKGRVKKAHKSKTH
Description: Drug metabolism assessed as human UGT1A3-mediated glucuronidation expressed in baculovirus infected insect sf9 cells incubated for 5 mins prior to UDPGA addition measured after 5 to 30 mins by LC-UV analysis. It is filed as ADME. In short, it runs like this:
as §1

Data set [5] concerns the target T3, UDP-glucuronosyltransferase 2B15 (Homo sapiens, UniProt P54855).
T3 sequence (P54855 whole entry): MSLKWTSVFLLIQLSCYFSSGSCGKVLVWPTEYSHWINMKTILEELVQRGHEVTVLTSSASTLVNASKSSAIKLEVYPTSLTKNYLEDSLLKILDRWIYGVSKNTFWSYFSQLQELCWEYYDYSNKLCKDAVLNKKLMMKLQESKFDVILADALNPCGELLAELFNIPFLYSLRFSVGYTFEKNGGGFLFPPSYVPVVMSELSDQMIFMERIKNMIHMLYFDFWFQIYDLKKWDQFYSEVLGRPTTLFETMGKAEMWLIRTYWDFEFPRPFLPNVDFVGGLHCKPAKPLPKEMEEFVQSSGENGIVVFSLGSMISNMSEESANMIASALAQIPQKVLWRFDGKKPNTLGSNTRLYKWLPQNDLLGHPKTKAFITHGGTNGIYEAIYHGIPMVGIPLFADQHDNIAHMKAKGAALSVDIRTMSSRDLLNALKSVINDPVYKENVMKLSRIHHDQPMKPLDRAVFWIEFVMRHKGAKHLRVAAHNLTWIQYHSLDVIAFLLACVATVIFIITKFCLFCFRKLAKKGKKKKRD
Description: Drug metabolism assessed as human UGT2B15-mediated glucuronidation expressed in baculovirus infected insect sf9 cells incubated for 5 mins prior to UDPGA addition measured after 5 to 30 mins by LC-UV analysis. It is filed as ADME. In short, it runs like this:
as §1

For another data set, the system named is Liver microsome. As to the kind of experiment: Drug metabolism in Sprague-Dawley rat liver microsomes assessed as glucuronidation incubated for 5 mins prior to UDPGA addition measured after 5 to 30 mins by LC-UV analysis. The data set is classed as ADME. In outline: as §1
For data set [6], the target named is T4, UDP-glucuronosyltransferase 1A8 (Homo sapiens, UniProt Q9HAW9).
T4 sequence (Q9HAW9 whole entry): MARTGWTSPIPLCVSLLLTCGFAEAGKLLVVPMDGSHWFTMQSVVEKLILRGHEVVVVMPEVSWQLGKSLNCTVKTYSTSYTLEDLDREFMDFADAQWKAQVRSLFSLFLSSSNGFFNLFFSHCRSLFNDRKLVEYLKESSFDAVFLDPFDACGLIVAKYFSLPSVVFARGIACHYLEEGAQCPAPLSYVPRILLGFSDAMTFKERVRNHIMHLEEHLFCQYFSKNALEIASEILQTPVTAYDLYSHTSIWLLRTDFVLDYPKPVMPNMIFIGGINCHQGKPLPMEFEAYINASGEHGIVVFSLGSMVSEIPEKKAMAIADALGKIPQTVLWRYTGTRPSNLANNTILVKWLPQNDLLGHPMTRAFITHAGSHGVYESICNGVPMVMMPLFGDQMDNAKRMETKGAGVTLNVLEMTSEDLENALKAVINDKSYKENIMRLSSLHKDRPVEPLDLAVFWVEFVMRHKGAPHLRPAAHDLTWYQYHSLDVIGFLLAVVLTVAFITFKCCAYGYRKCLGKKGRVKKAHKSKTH
Description: Drug metabolism assessed as human UGT1A8-mediated glucuronidation expressed in baculovirus infected insect sf9 cells incubated for 5 mins prior to UDPGA addition measured after 5 to 30 mins by LC-UV analysis. It is filed as ADME. In short, it runs like this:
as §1

`O=C(Nc1ccc(Cl)c(Cl)c1)Nc1ccc(Cl)cc1O`: the Drug metabolism in data set [1] is reported as 2600 pmol/min/mg; in data set [2], 22800 pmol/min/mg; in data set [3], 210 pmol/min/mg; in data set [4], 390 pmol/min/mg; in data set [5] it was “metabolite_not_detected”; with Liver microsome it was 2600 pmol/min/mg. Besides, the Drug metabolism in data set [6] worked out at 5700 pmol/min/mg.
With `O=C(Nc1ccc(Cl)cc1)Nc1cc(Cl)c(Cl)cc1O`, the Drug metabolism in data set [1] is 7900 pmol/min/mg; in data set [2] it was 16300 pmol/min/mg; in data set [3], 280 pmol/min/mg; in data set [4], 410 pmol/min/mg; in data set [5], “metabolite_not_detected”; in the data set on Liver microsome, 5500 pmol/min/mg. Also, in data set [6], the Drug metabolism is recorded as 5000 pmol/min/mg.
Turning to `O=C(Nc1ccc(Cl)c(O)c1)Nc1ccc(Cl)c(Cl)c1`, the Drug metabolism is given as 14700 pmol/min/mg in data set [1]; 9500 pmol/min/mg in data set [2]; “BLD” in data set [3] (BLD = below limit of detection); 540 pmol/min/mg in data set [4]; “metabolite_not_detected” in data set [5]; 8700 pmol/min/mg with Liver microsome. In addition, in data set [6], the Drug metabolism worked out at 9400 pmol/min/mg.
